Screens deposited in PubChem by several laboratories.
Rows were chosen to be rich in hits. Some 1.9% of all compounds tested hit in one or more screens of this group.
PHOSPHO1 block: inhibitors of human PHOSPHO1 phosphatase | AID 1565 | inhibition, % at 13.3 µM | 290,000 compounds, 1.1% hits | recombinant PHOSPHO1, absorbance phosphatase assay | Q8TCT1; in the data active = inhibition above about 60%
Target sequence (Q8TCT1 whole entry, looked up): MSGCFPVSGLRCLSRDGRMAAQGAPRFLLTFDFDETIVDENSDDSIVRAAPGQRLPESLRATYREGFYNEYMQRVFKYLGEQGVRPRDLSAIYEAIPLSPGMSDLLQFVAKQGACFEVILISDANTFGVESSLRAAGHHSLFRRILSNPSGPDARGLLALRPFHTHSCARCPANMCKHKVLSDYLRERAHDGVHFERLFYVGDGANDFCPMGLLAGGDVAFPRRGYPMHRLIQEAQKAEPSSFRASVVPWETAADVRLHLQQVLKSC
IDE act: boosts human insulin-degrading enzyme activity in HEK cells. FAbeta-B cleavage, fluorescence polarization; 0% vehicle, 100% cell-free pure enzyme wells. P14735. 340,000 compounds, 0.073% hits. activation, % at 5.96 µM;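 active = activation above the mean of all tested compounds plus 3 SD, set per screening campaign, cut at about 17% in these data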
UBC13 polyUb: human UBC13 polyubiquitination inhibition | UBC13 polyubiquitin chain formation, TR-FRET | P61088 | AID 485273 | 330,000 compounds, 0.47% hits | inhibition, % at 20 µM; in the data active = inhibition above about 45%, passing the limit was not always enough; inconclusive = no clear call, values can overlap the other calls
Target sequence (P61088 whole entry, looked up): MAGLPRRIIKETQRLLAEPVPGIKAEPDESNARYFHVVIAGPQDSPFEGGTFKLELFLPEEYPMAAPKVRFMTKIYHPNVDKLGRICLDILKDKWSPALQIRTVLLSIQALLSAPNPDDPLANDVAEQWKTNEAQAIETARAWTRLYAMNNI
proCasp3 act: procaspase-3 (human) activation; P42574; recombinant procaspase-3 D3A, Ac-DEVD-pNA absorbance 405 nm; activation, % at 8.5 µM; 330,000 compounds, 0.11% hits; AID 463141;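 active = activation above the mean of all tested compounds plus 3 SD, cut at about 21% in these data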
Target sequence (P42574 whole entry D9A/D28A/D175A): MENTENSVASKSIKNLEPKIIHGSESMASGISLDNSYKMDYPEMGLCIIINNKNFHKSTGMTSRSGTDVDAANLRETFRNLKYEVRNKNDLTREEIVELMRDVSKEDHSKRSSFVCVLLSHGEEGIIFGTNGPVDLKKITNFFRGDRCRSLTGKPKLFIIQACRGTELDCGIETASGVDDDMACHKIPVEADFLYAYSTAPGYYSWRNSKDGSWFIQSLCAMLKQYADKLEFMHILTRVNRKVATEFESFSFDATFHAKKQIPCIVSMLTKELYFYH
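Assay system: Autoprocessing-dead procaspase-3 D3A mutant enzyme; also added: Ac-DEVD-pNA; doses: one concentration, 8.5 µM nominal, 0.8% DMSO; times: 1 h compound preincubation, 2 h substrate hydrolysis at 25 °C; technique: 405 nm absorbance of p-nitroaniline, reads at 0 and 120 min; measure: % activation between DMSO and enzyme-spiked controls; repeats: single replicate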
IDE cell inh: inhibits human insulin-degrading enzyme in HEK cells | FAbetaB cleavage, fluorescence polarization | P14735 | inhibition, % at 5.59 µM | 320,000 compounds, 0.41% hits;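 active = percent inhibition above the average of all tested compounds plus 3 SD, set per screening campaign, cut at about 16% in these data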;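 note: IDE supplied by intact live HEK cells; FP after avidin binding of uncleaved biotin substrate so inhibition keeps polarization high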
procasp7 counter: counter-screen for procaspase-3 activators: activators of human procaspase-7; P55210; recombinant procaspase-7, Ac-DEVD-pNA absorbance 405 nm; D23A/D198A/D206A triple mutant, cannot self-cleave; scale: DMSO 0, 5 µM enzyme 100; activation, % at 8.5 µM; 330,000 compounds, 0.093% hits;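 active = percent activation above the screen-wide mean plus 3 SD, cut at about 25% in these data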
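System: Uncleavable procaspase-7 mutant enzyme; Amount: 2 µM procaspase-7 mutant as dispensed; Schedule: 1 h compound preincubation, 2 h substrate cleavage, 25 °C; Measured by: 405 nm absorbance of p-nitroaniline; Evaluation: percent activation from buffer-corrected 0–120 min absorbance change; Control set: low DMSO alone, high DMSO plus 5 µM PC-7.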
Casp3 UBC13 ctr: counter-screen for UBC13 inhibitors: human caspase-3 inhibition; shares compounds with UBC13 polyUb; Recombinant caspase-3, Caspase-Glo 3/7 luminescence, 60 min; inhibition, % at 20 µM; 1,400 compounds, 4% hits;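 active = mean inhibition across replicates above about 26%, limit read from the data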
UBC13 conf: confirmation of human UBC13 polyubiquitin inhibitors. shares compounds with UBC13 polyUb. UBC13 polyubiquitination, TR-FRET, biochemical. inhibition, % at 10 µM. 1,400 compounds, 68% hits. AID 488859; in the data active = inhibition above about 45%; inconclusive = no clear call, values can overlap the other calls
Each line names hits and unclear results; the compound was inactive in the other large screens (follow-up assays come after a bar, where shown).

Cc1cc(O)c(CN2CCN(S(=O)(=O)c3cccs3)CC2)cc1C(C)C	none (no result: PHOSPHO1 block)
C#CCOCCOCCOCCNc1nc(N2CCN(C(=O)C(Cc3cc4ccccc4[nH]3)n3cc(C(N)Cc4ccc(O)cc4)nn3)CC2)nc(N2CCN(C(=O)C(CCC(=O)O)n3cc(C(N)C(C)CC)nn3)CC2)n1 (stereo unspecified)	none (no result: PHOSPHO1 block)
CCCCCCCCCCCCN1[C@@H](CC(C)=O)c2cc(C(F)(F)F)ccc2S1(=O)=O	none (no result: PHOSPHO1 block)
COc1ccc(Cl)cc1/C=N/NC(=O)c1c(-c2ccccc2)noc1C	UBC13 polyUb 56 (no result: proCasp3 act, IDE cell inh, procasp7 counter) | Casp3 UBC13 ctr inactive | UBC13 conf inactive
O=[N+]([O-])c1cccc(/C=N/n2c(C3CCCCC3)n[nH]c2=S)c1	none
CCCCCc1cc(=O)oc2c(C(CCN(CC)CC)c3ccc(N(C)C)cc3)c(OC)cc(OC)c12 (stereo unspecified)	UBC13 polyUb 80 | Casp3 UBC13 ctr inactive | UBC13 conf inactive
CCN(C(=O)COC(=O)c1cc(-c2ccccc2)nc2c1c(C)nn2-c1ccccc1)C1CCS(=O)(=O)C1 (stereo unspecified)	UBC13 polyUb 52 | Casp3 UBC13 ctr inactive | UBC13 conf inconclusive
COc1cc(C2Nc3cccc4cccc(c34)N2)cc(OC)c1OC(C)=O	none
C#CCOCCOCCOCCNc1nc(N2CCN(C(=O)Cn3cc(CCCCN)nn3)CC2)nc(N2CCN(C(=O)[C@H](CCCCN)n3cc(CCCC)nn3)CC2)n1	none (no result: PHOSPHO1 block)
Cc1ccccc1CCN1CCCC(CN(C)C(=O)c2ccc3ncccc3c2)C1 (stereo unspecified)	none
Cc1nc(N)sc1C(=O)N/N=C/c1cccnc1	UBC13 polyUb 92 | Casp3 UBC13 ctr inactive | UBC13 conf 108
CCOC(=O)c1c(-c2ccccc2)oc2ccc(OC(C)C(=O)O)cc12 (stereo unspecified)	none
CCCCN(CC)CCNC(=O)c1cc2c(=O)n(C)c3ccccc3c2s1	UBC13 polyUb 70 | Casp3 UBC13 ctr inactive | UBC13 conf 80
COc1ccc(NC(=O)CSCc2cc(=O)n3cc(C)sc3n2)cc1	none
Cc1ccccc1S(=O)(=O)NNC(=O)C(=O)NNc1ccccn1	none
C/C=C1\COC(C(=O)NCCN2CCCC2)(C(F)(F)F)C=C1C=C1CCCCC1 (stereo unspecified)	UBC13 polyUb 55 (no result: PHOSPHO1 block) | Casp3 UBC13 ctr inactive | UBC13 conf 52
CCN1CCN(Cc2ccc(NC(=O)c3cc(NC(=O)c4cc(C)on4)cc(OC)c3)cc2C(F)(F)F)CC1	UBC13 polyUb 52.5 | Casp3 UBC13 ctr inactive | UBC13 conf inactive
C#CCOCCOCCOCCNc1nc(N2CCN(C(=O)[C@H](Cc3cc4ccccc4[nH]3)n3cc([C@@H](N)Cc4ccc(O)cc4)nn3)CC2)nc(N2CCN(C(=O)[C@H](Cc3cc4ccccc4[nH]3)n3cc([C@@H](N)CC(C)C)nn3)CC2)n1	none (no result: UBC13 polyUb, proCasp3 act, IDE cell inh, procasp7 counter)
Cc1nc(N)c(CC(Br)CBr)c(Cl)n1 (stereo unspecified)	none
N=c1n(Cc2ccccc2)c2ccccc2n1CC(O)COc1ccc(Cl)cc1Cl (stereo unspecified)	IDE act 20, UBC13 polyUb 65 (no result: proCasp3 act, IDE cell inh, procasp7 counter) | Casp3 UBC13 ctr inactive | UBC13 conf 91
C=CCNC(=S)NNC(=O)c1ccccc1	none
COc1ccc(OCc2n[nH]c(=S)n2Cc2ccco2)cc1	none
CC(=O)Nc1ccc(S(=O)(=O)NCCC(=O)OCc2ccc([N+](=O)[O-])cc2)cc1	none
COc1ccc2nc(NC(=O)CSc3nccc(C)n3)sc2c1	none
C#CCOCCOCCOCCNc1nc(N2CCN(C(=O)CCCCCCCCCCNC(=O)[C@@H](CCC(=O)O)n3cc(CCCCCN)nn3)CC2)nc(N2CCN(C(=O)CCCCCCCCCCNC(=O)[C@@H](CCC(=O)O)n3cc(CCCCCN)nn3)CC2)n1	UBC13 polyUb 45 (no result: PHOSPHO1 block) | Casp3 UBC13 ctr inactive | UBC13 conf inactive
CCCCCCCCCCCCCC(=O)NO	none (no result: PHOSPHO1 block, UBC13 polyUb, proCasp3 act, IDE cell inh, procasp7 counter)
COC(=O)c1ccc(CSc2nc3ccccc3c(=O)n2-c2ccc(OC)c(OC)c2)o1	none
O=C1c2cccc3cccc(c23)C(=O)N1CC1CCN(CC(O)COc2ccc3ccccc3c2)CC1 (stereo unspecified)	UBC13 polyUb 79.0 (no result: PHOSPHO1 block) | Casp3 UBC13 ctr inactive | UBC13 conf 85.2
CCN(CC)CCNC(=O)c1cc2c(=O)n(C)c3ccccc3c2s1	UBC13 polyUb 55 | Casp3 UBC13 ctr inactive | UBC13 conf 62
Clc1ccccc1OCCCOc1cccc2cccnc12	none
NS(=O)(=O)c1ccc(CCNC(=O)C2CCN(c3ncnc4c3nc3n4CCCCC3)CC2)cc1	UBC13 polyUb 55 | Casp3 UBC13 ctr inactive | UBC13 conf 59
CS(=O)(=O)c1ncc(Cl)c(C(=O)Nc2ccc(N3CCOCC3)cc2)n1	UBC13 polyUb 45 | Casp3 UBC13 ctr inactive | UBC13 conf inactive
CCCN1C(=O)/C(=C/c2c(N3CCNC(=O)C3CC(=O)OC)nc3c(C)cccn3c2=O)SC1=S (stereo unspecified)	none (no result: IDE act, UBC13 polyUb, proCasp3 act, IDE cell inh, procasp7 counter)
COc1cc(C(CCN2CCCC(C)C2)c2c(OC)cc(OC)c3c2OC(=O)CC3c2ccc(N(C)C)cc2)cc(OC)c1OC (stereo unspecified)	UBC13 polyUb 45 | Casp3 UBC13 ctr inactive | UBC13 conf inactive
O=C(CSc1nnc(CNC(=O)c2cccs2)o1)Nc1ccc(F)cc1F	none
Cc1noc(C)c1COC(=O)c1csc2c1CCC(C)C2 (stereo unspecified)	none (no result: PHOSPHO1 block)
CCCn1c(SCC(=O)NC2CCCC2)nc2c1c(=O)n(C)c(=O)n2C	none
CCC1C(=O)C[C@H]2CCN3C(=O)CCCC1C23 (stereo partly specified)	none (no result: PHOSPHO1 block, UBC13 polyUb, IDE cell inh)
C#CCOCCOCCOCCNc1nc(N2CCN(C(=O)CCCCCCCCCCNC(=O)[C@@H](CCSC)n3cc(CCO)nn3)CC2)nc(N2CCN(C(=O)CCCCCCCCCCNC(=O)[C@H]([C@@H](C)CC)n3cc(CCCCN=C(N)N)nn3)CC2)n1	IDE act 46, UBC13 polyUb 125 (no result: PHOSPHO1 block) | Casp3 UBC13 ctr inactive | UBC13 conf 124
CCCCCc1cc(=O)oc2c(C(CCN3CCCC(C)C3)c3cc(OC)c(OC)c(OC)c3)c(OC)cc(OC)c12 (stereo unspecified)	UBC13 polyUb 67 | Casp3 UBC13 ctr inactive | UBC13 conf inactive
C[C@@H]1CCCCCCCCC(=O)OCCN[C@H](C)CCCCCCCCC(=O)OCCN[C@H](C)CCCCCCCCC(=O)OCCN1	UBC13 polyUb 63 (no result: PHOSPHO1 block) | Casp3 UBC13 ctr inactive | UBC13 conf 51
CCOc1ccc(C(C(=O)NCC2CCCO2)N(C(=O)c2snc(C(N)=O)c2N)c2cccc(F)c2)cc1 (stereo unspecified)	none
O=C(NC12CC3CC(CC(C3)C1)C2)c1ccccc1	none
CCOc1ccc(N(C(=O)c2snc(C(N)=O)c2N)C(C(=O)NCC2CCCO2)c2ccc(C)o2)cc1 (stereo unspecified)	UBC13 polyUb 74 (no result: proCasp3 act, IDE cell inh, procasp7 counter) | Casp3 UBC13 ctr inactive | UBC13 conf 82
